{"data": "Experimental data gathered from unrelated publications", "organism": "Mycobacterium tuberculosis variant bovis BCG", "observed": "microbial growth", "note": "Lines come from different studies, so protocols differ."}
{"SMILES": "C=CC(c1ccc(-c2ccc(OC)c(OC)c2)cc1)n1ccnc1 (stereo not drawn)", "system": "BCG", "quantity": "MIC50", "value": "> 100 µM"}
{"SMILES": "COc1ccc(C=CC(=O)c2ccccc2C)cc1OC", "system": "BCG", "conditions": "7 days", "quantity": "MIC", "value": "50 µg/mL"}
{"SMILES": "C=CC(c1ccc(-c2ccc(C#N)cc2)cc1)n1ccnc1 (stereo not drawn)", "system": "BCG", "quantity": "MIC50", "value": "9.2 µM"}
{"SMILES": "COc1ccc(C=CC(=O)c2ccc(F)cc2)cc1OC", "system": "BCG", "conditions": "7 days", "quantity": "MIC", "value": "25 µg/mL"}
{"SMILES": "NNC(=O)c1ccncc1", "system": "ATCC35734 BCG", "quantity": "MIC", "value": "≤ 0.25 µM"}
{"SMILES": "C=CC(c1ccc(-c2ccc(O)c(Cl)c2)cc1)n1ccnc1 (stereo not drawn)", "system": "BCG", "quantity": "MIC50", "value": "49.9 µM"}
{"SMILES": "c1ccc(COc2ccc(CNCc3ccncc3)cc2)cc1", "system": "ATCC35734 BCG", "quantity": "MIC", "value": "> 62.5 µM"}
{"SMILES": "COc1ccc(C=CC(=O)c2ccccc2)cc1OC", "system": "BCG", "conditions": "7 days", "quantity": "MIC", "value": "6.25 µg/mL"}
{"SMILES": "C=CC(c1ccc(-c2ccc3cc(OC)ccc3c2)cc1)n1ccnc1 (stereo not drawn)", "system": "BCG", "quantity": "MIC50", "value": "9.7 µM"}
{"SMILES": "Fc1ccc(COc2ccc(CNCc3ccccc3)cc2)cc1", "system": "ATCC35734 BCG", "quantity": "MIC", "value": "> 62.5 µM"}
{"SMILES": "COc1ccc(C=CC(=O)c2ccc(Br)cc2)cc1OC", "system": "BCG", "conditions": "7 days", "quantity": "MIC", "value": "12.5 µg/mL"}
{"SMILES": "C=CC(c1ccc(-c2ccc(OC)c(C)c2)cc1)n1ccnc1 (stereo not drawn)", "system": "BCG", "quantity": "MIC50", "value": "17.3 µM"}
{"SMILES": "Nc1cnc(C(=O)O)cn1", "system": "ATCC35734 BCG", "conditions": "5 days", "quantity": "IC50", "value": "800 µM"}
{"SMILES": "c1ccc(COc2ccccc2CNCc2ccncc2)cc1", "system": "ATCC35734 BCG", "quantity": "MIC", "value": "> 62.5 µM"}
{"SMILES": "CCCCCCn1c2c([n+](C3CCC4(CCCCC4)CC3)c1C)C(=O)c1ccccc1C2=O", "system": "BCG", "conditions": "5 days", "quantity": "MIC50", "value": "0.08 µM"}
